Assay results as given in publication PMC2836884 (Journal of Acquired Immune Deficiency Syndromes (1999), 2009).
Like-named read-outs stand apart in the source and are kept apart here.

Legend:
[1] = assay type: in vivo, human
Summary of the method: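 HIV-1–infected patients aged 9–18 y, Tanner-stratified; one oral-solution dose of 8 mg/kg (max 600 mg) with water, fasted from 1 h before to 2 h after. Heparinised plasma sampled at 0–8 h (10 points) and assayed by reversed-phase HPLC-UV. Per-subject 1-compartment zero-order-absorption fit by weighted least squares gave kel and CL/F; Tmax by inspection; AUC 0–8 h.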

[2] = in vivo, cited from earlier work
cytochrome P450 system = settings: cited from earlier work
[3] = children n = 22 (3 mo to 13 yrs), cited from earlier work
[4] = children receiving 8 mg/kg, primarily prepubescent; Jullien et al; cited from earlier work
HIV = settings: 8 mg/kg twice daily with AZT or 3TC; previously untreated children; cited from earlier work
[5] = adults receiving 600 mg (approximately 8 mg/kg); Weller et al; cited from earlier work
[6] = adults n = 12 (24–48 yrs), cited from earlier work
[7] = adults, cited from earlier work
[8] = in vivo, po; cited from earlier work

For `Nc1nc(NC2CC2)c2ncn([C@H]3C=C[C@@H](CO)C3)c2n1` [ABC, Abacavir], the “Intersubject variation of CL/F referenced to body weight” value ([1]; all subjects) was “more than 8 fold”, the “share of the total AUC in the period after 8 hours” value ([1]; all subjects, estimated) was < 3% and the Tmax ([1]; both, human, plasma, po, 8 mg/kg) was 1 h. The “oral clearance, adjusted for body size, higher for children than adults” value ([2]; po) was “approximately 2 times”, the “systemic exposure (AUC) in children lower than adult values” [2] was “approximately 50%” and the “substrate or inhibitor of the cytochrome P450 system” value (cytochrome P450 system) was “not a substrate or inhibitor of the cytochrome P450 system”. The AUC ([3]; single dose 4 mg/kg) was 2800 ng·h/mL, the CL/F ([3]; single dose 4 mg/kg) was 27.4 mL/min per kg and the Cmax ([3]; single dose 4 mg/kg) was 1700 ng/mL. The t½ ([3]; single dose 4 mg/kg) was 0.9 h, the AUC ([3]; single dose 8 mg/kg) was 8100 ng·h/mL and the CL/F ([3]; single dose 8 mg/kg) was 18.9 mL/min per kg. The Cmax ([3]; single dose 8 mg/kg) was 3900 ng/mL, the t½ ([3]; single dose 8 mg/kg) was 1.1 h and the “mean CL/F” value [4] was 15.8 mL/min per kg. The “reduction in viral load versus AZT/3TC combination” value (HIV) was “larger reduction in viral load”, the “mean CL/F” value [5] was 11.5 mL/min per kg and the AUC ([6]; single dose 4 mg/kg) was 6000 ng·h/mL. The CL/F ([6]; single dose 4 mg/kg) was 13.4 mL/min per kg, the Cmax ([6]; single dose 4 mg/kg) was 2900 ng/mL and the t½ ([6]; single dose 4 mg/kg) was 1.2 h. The CL/F ([6]; single dose 8 mg/kg (600 mg)) was 10.2 mL/min per kg, the AUC ([6]; single dose 8 mg/kg) was 15700 ng·h/mL and the Cmax ([6]; single dose 8 mg/kg) was 4700 ng/mL. For the same molecule, the t½ ([6]; single dose 8 mg/kg) was 1.7 h, the AUC ([7]; recommended dose 300 mg twice daily) was 5000 to 6000 ng·h/mL and the AUC ([7]; single-dose studies, 600 mg) was 11000 to 16000 ng·h/mL. The “amount eliminated unchanged in the urine” value [8] was < 5%.
